Measurements from different studies.
Compare with care: the assays were run in different laboratories.
Target: Misshapen-like kinase 1 (MINK1, Homo sapiens, UniProt Q8N4C8)

`C#Cc1n[nH]c2c(-c3cn([C@@H](C)c4ccccn4)c(=O)[nH]c3=O)cc(F)cc12` has an inhibition of 5.6% (enzyme activity, inhibitor; 0.1 µM).
`N#CC1(c2ccccn2)CCN(Cc2cc(C(=O)O)c(=O)n3ccccc23)CC1` has a remaining binding of 92% (cell-free assay, competition with immobilised ligand; 1 µM).
The remaining activity of `CC(C)(C)c1cc(C=C(C#N)C#N)cc(Br)c1O` is reported as 111% (enzyme activity, inhibitor; 0.5 µM).
For `Cn1cncc1[C@@](O)(COc1ccc(C#N)cc1-c1ccc(OC(F)(F)F)cc1)c1ccc(C#N)cc1`, the remaining binding was 100% (cell-free assay, competition with immobilised ligand; 1 µM).
The inhibition of `Cn1cc(-c2cc(F)cc(N3CCn4c(cc5c4CCCC5)C3=O)c2CO)cc(Nc2ccc(N3CCN(C4COC4)CC3)cn2)c1=O` is reported as 12% (enzyme activity, inhibitor; 0.1 µM).
For `O=c1[nH]c2ccccc2n1C1CCN(Cc2ccc(-c3[nH]c4cc5ncnc5cc4nc3-c3ccccc3)cc2)CC1`, the remaining signal was 103% (cell-free assay; 0.5 µM).
With `Nc1ncc(-c2nc(N3CCOCC3)nc(N3CCOCC3)n2)c(C(F)F)n1` the remaining binding was 66% (binding, competition with immobilised ligand; 10 µM).
`Cc1nn(C)cc1-c1nc2c(N3CCN(Cc4ccc(Cl)cc4)CC3)c(Cl)cnc2[nH]1` has a remaining binding of 84% (binding, competition with immobilised ligand; 1 µM).
The inhibition of `Cn1cc(-c2cccc(N3CCc4c(sc5c4CC(C)(C)C5)C3=O)c2CO)cc(Nc2ccncn2)c1=O` is reported as 11% (enzyme activity, inhibitor; 1 µM).
`C#Cc1n[nH]c2c(-c3cn([C@@H](C)c4ccccc4)c(=O)[nH]c3=O)cc(F)cc12` gave an inhibition of 2% (enzyme activity, inhibitor; 0.1 µM).
